Experimental data as given in the M2OR odorant receptor database.
Where a chain is given by its changes, count along the chain named.

What follows are molecules tested against T1, OR1A2 (Homo sapiens) (UniProt Q9Y585). Settings: stereoisomer not certain.
T1 sequence (whole entry): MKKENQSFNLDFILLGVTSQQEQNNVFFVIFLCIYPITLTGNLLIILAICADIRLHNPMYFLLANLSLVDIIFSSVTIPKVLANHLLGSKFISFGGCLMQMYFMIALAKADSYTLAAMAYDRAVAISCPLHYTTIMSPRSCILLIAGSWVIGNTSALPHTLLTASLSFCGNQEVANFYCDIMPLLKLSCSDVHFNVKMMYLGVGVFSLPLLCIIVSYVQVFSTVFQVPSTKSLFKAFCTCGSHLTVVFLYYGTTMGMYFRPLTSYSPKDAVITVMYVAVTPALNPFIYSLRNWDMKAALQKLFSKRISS
Procedure, shortened: (§1)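 Each receptor–molecule pair is labelled responsive or non-responsive (inactive) according to whether the original authors judged the measured signal statistically different from baseline. The data were taken from the main text and supplementary material of published papers and checked for typos and inconsistencies. Assay methods differed by source, with transient luciferase assays in mammalian cell lines being common.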

Odorant receptor agonist call, inactive:
CCCCCO
CC1=C(O)C(=O)OC1C (centres undefined)
CCCCCCC=CCCC=O
CCCCCC(=O)C(C)C(C)=O (centres undefined)
O=C([O-])CCCCC(=O)[O-].[H+].[H+]
Cc1nccnc1C
CC(CO)CS (centres undefined)
COc1nccnc1CC(C)C
CC(=O)OCCC(C)C
C=C(C)C1CC=C(C)C(OC(C)=O)C1 (centres undefined)
CN(C)C
CCCC(S)CCOC(C)=O (centres undefined)
CC(=O)c1c(C)c([N+](=O)[O-])c(C(C)(C)C)c([N+](=O)[O-])c1C
CCC1OC(=O)C(O)=C1C (centres undefined)
CCCCS
CCCCCC=O
COC(C=C(C)CCC=C(C)C)OC
CCCCCCC=CC=O
CC(C)=CCCC(C)CC(=O)O (centres undefined)
CC(C)C12CCC(C)(CC1)O2
CCCCCCCCCO
CCC1OC(C)=C(O)C1=O (centres undefined)
CC(C)=CCCC(C)=CCCC(C)=CCO
CC1=NC(C)C(C)S1 (centres undefined)
CCCCCC(S)C(C)CO (centres undefined)
CC(=O)CCc1ccc(O)cc1
Cc1cnc(C)c(C)n1
CC1=C(O)C(=O)C(C)O1 (centres undefined)
CC1(C)C2CC=C(C=O)C1C2 (centres undefined)
CCCCCCO

Odorant receptor agonist call, active:
CCCCCCCCO
CC(=O)C=CC1C(C)=CCCC1(C)C (centres undefined)
C=C(C)C1CC=C(C)C(O)C1 (centres undefined)
CC(C)=CCCC(C)CCO (centres undefined)
CC(=O)C=CC1=C(C)CCCC1(C)C
CC(CC=O)CCCC(C)(C)O (centres undefined)

The molecules below were run on T2, OR1A2 G256C W293C. Settings: stereoisomer not certain.
T2 sequence (whole entry): T1 sequence (whole entry) with G256C, W293C
Procedure, shortened: as §1

Odorant receptor agonist call, inactive:
CC1=C(O)C(=O)OC1C (centres undefined)
CCCCCCC=CCCC=O
CCCC(S)CCOC(C)=O (centres undefined)
CCC1OC(=O)C(O)=C1C (centres undefined)
CCC1OC(C)=C(O)C1=O (centres undefined)
CC1=NC(C)C(C)S1 (centres undefined)
Cc1cnc(C)c(C)n1
CC1=C(O)C(=O)C(C)O1 (centres undefined)
